The record followed here is ChEMBL document CHEMBL3108771, “Crystal Structures of PI3Kα Complexed with PI103 and Its Derivatives: New Directions for Inhibitors Design” (ACS Med Chem Lett, 2014).

Assay [1] concerns the target T1, Phosphatidylinositol 4,5-bisphosphate 3-kinase catalytic subunit alpha isoform (Homo sapiens, UniProt P42336). Nature of the assay: Inhibition of N-terminal His-6-tagged full length human PI3Kalpha expressed in baculovirus-infected sf9 cells after 30 mins by TR-FRET assay. The gist of the method:
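IC50 is the mean of at least three independent experiments, each run in duplicate. Typical variation was below 20%.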

Assay [2] has as its target Phosphatidylinositol 4,5-bisphosphate 3-kinase catalytic subunit alpha isoform (Homo sapiens, UniProt P42336, Y836A). Nature of the assay: Inhibition of GST-tagged full length human PI3Kalpha Y836A mutant expressed in baculovirus-infected sf9 cells after 30 mins by TR-FRET assay. The gist of the method: (§1)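 Each mutant PI3Kα was expressed and purified in-house. IC50 is the mean of at least three independent experiments, each run in duplicate.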

For assay [3], the target named is T1, Phosphatidylinositol 4,5-bisphosphate 3-kinase catalytic subunit alpha isoform. As to the kind of experiment: Ratio of PI103 IC50 to compound IC50 for full length human PI3Kalpha. A digest of the protocol: (§2)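 Inhibitor IC50s were determined against wild-type PI3Kα and the M772A, D810A and Y836A mutants. The mutants were expressed and purified in-house. […] Fold change is the PI103 IC50 divided by the compound IC50 on the same enzyme form.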

Assay [4] deals with Phosphatidylinositol 4,5-bisphosphate 3-kinase catalytic subunit alpha isoform (Homo sapiens, UniProt P42336, D810A). Nature of the assay: Inhibition of GST-tagged full length human PI3Kalpha D810A mutant expressed in baculovirus-infected sf9 cells after 30 mins by TR-FRET assay. A digest of the protocol: as §1
For orientation: TR-FRET usually uses a lanthanide donor and a delayed reading to cut background.

In assay [5] the test system is Phosphatidylinositol 4,5-bisphosphate 3-kinase catalytic subunit alpha isoform (Homo sapiens), P42336 [M772A]. Nature of the assay: Ratio of PI103 IC50 to compound IC50 for full length human PI3Kalpha M772A mutant. A digest of the protocol: as §2
The subject of assay [6] is Phosphatidylinositol 4,5-bisphosphate 3-kinase catalytic subunit alpha isoform (Homo sapiens), P42336 [Y836A]. As to the kind of experiment: Ratio of PI103 IC50 to compound IC50 for full length human PI3Kalpha Y836A mutant. The gist of the method:
as §2

Assay [7] addresses Phosphatidylinositol 4,5-bisphosphate 3-kinase catalytic subunit alpha isoform (Homo sapiens, UniProt P42336, M772A). As to the kind of experiment: Inhibition of GST-tagged full length human PI3Kalpha M772A mutant expressed in baculovirus-infected sf9 cells after 30 mins by TR-FRET assay. The gist of the method: as §1
Assay [8] relates to Phosphatidylinositol 4,5-bisphosphate 3-kinase catalytic subunit alpha isoform (Homo sapiens), P42336 [D810A]. As to the kind of experiment: Ratio of PI103 IC50 to compound IC50 for full length human PI3Kalpha D810A mutant. The gist of the method:
as §2

Structures are written as SMILES. Bounds are passed on as bounds.

T1 sequence (P42336 whole entry, canonical isoform): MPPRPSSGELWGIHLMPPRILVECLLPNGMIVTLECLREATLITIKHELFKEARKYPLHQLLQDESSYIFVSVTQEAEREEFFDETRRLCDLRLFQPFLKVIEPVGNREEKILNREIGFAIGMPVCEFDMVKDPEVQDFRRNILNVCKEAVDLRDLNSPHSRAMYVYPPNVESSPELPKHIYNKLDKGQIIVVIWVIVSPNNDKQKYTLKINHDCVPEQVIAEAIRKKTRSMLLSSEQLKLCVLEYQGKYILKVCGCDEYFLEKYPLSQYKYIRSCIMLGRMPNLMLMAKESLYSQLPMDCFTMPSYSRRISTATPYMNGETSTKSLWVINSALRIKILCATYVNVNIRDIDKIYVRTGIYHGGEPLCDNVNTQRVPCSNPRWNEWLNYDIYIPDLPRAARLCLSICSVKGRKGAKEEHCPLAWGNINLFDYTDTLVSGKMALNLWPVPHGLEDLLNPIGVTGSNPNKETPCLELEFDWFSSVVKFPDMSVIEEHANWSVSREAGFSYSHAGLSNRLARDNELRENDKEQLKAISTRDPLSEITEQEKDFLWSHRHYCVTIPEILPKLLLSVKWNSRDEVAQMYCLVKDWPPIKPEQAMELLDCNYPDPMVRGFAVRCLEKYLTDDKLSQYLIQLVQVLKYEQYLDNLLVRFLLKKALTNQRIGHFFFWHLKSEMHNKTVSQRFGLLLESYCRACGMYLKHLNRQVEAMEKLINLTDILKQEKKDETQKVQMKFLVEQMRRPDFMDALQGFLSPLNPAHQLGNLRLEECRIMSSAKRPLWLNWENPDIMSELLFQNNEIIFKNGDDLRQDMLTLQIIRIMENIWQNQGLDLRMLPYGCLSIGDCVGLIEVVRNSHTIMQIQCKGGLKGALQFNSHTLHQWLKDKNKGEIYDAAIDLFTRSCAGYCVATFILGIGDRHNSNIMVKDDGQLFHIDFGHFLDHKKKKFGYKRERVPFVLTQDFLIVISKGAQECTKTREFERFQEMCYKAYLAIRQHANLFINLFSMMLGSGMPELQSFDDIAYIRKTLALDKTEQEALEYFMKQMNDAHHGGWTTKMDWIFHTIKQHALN
Sequence of Phosphatidylinositol 4,5-bisphosphate 3-kinase catalytic subunit alpha isoform (Homo sapiens), P42336 [Y836A] (P42336 whole entry Y836A, canonical isoform): as the sequence (P42336 whole entry, canonical isoform) above, with Y836A counted along it
Sequence of Phosphatidylinositol 4,5-bisphosphate 3-kinase catalytic subunit alpha isoform (Homo sapiens, UniProt P42336, Y836A) (P42336 whole entry Y836A, canonical isoform): as the sequence (P42336 whole entry, canonical isoform) above, with Y836A counted along it
Sequence of Phosphatidylinositol 4,5-bisphosphate 3-kinase catalytic subunit alpha isoform (Homo sapiens), P42336 [M772A] (P42336 whole entry M772A, canonical isoform): as the sequence (P42336 whole entry, canonical isoform) above, with M772A counted along it
Sequence of Phosphatidylinositol 4,5-bisphosphate 3-kinase catalytic subunit alpha isoform (Homo sapiens, UniProt P42336, M772A) (P42336 whole entry M772A, canonical isoform): as the sequence (P42336 whole entry, canonical isoform) above, with M772A counted along it
Sequence of Phosphatidylinositol 4,5-bisphosphate 3-kinase catalytic subunit alpha isoform (Homo sapiens, UniProt P42336, D810A) (P42336 whole entry D810A, canonical isoform): as the sequence (P42336 whole entry, canonical isoform) above, with D810A counted along it
Sequence of Phosphatidylinositol 4,5-bisphosphate 3-kinase catalytic subunit alpha isoform (Homo sapiens), P42336 [D810A] (P42336 whole entry D810A, canonical isoform): as the sequence (P42336 whole entry, canonical isoform) above, with D810A counted along it

A word on the IC50: it is the concentration at which inhibition is half-maximal. A low value points to greater potency. For `Oc1cc(Cl)cc(-c2nc(N3CCOCC3)c3oc4ncccc4c3n2)c1`, the IC50 in assay [1] stood at 990 nM.
In assay [1], `Oc1cc(F)cc(-c2nc(N3CCOCC3)c3oc4ncccc4c3n2)c1` showed an IC50 of 40.9 nM.
Still for that read-out and setting: next, `Cc1cc(O)cc(-c2nc(N3CCOCC3)c3oc4ncccc4c3n2)c1`: greater than 10000 nM.
Regarding `Oc1cc(O)cc(-c2nc(N3CCOCC3)c3oc4ncccc4c3n2)c1`, the IC50 in assay [2] is 140 nM; in assay [1] it was 5.9 nM; in assay [4], 61.3 nM; in assay [7], 53.4 nM. The Ratio IC50 in assay [3] is 3; in assay [5], 19.4; in assay [6] it was 5.7; in assay [8], 1.2.
In the case of `O=[N+]([O-])c1cc(O)cc(-c2nc(N3CCOCC3)c3oc4ncccc4c3n2)c1`, the IC50 in assay [1] was greater than 10000 nM.
The same measure, in the same setting: as for `Oc1cc(-c2nc(N3CCOCC3)c3oc4ncccc4c3n2)cc(C(F)(F)F)c1`, the figure is greater than 10000 nM.
Same read-out and setting: as for `Oc1cc(Br)cc(-c2nc(N3CCOCC3)c3oc4ncccc4c3n2)c1`, the figure is 1210 nM; as for `Nc1cc(O)cc(-c2nc(N3CCOCC3)c3oc4ncccc4c3n2)c1`, 20.6 nM.
